Source: publication PMC3169777 (European Journal of Clinical Pharmacology, 2011)
Where two headings read alike, the source gives them in different places.

Columns and labels:
ETA and ETB receptors = details: cited from earlier work
ETB receptors = details: isolated rat aortic and tracheal preparations; cited from earlier work
[1] = Metabolic profiling of plasma and urine; type: in vivo, human; details: pooled urine of two subjects, 600-mg dose group
[2] = Simulation of multiple-dose profiles using the single-dose data; parameters: species or system human; details: once-a-day regimen, data not shown
ETA receptors = details: isolated rat aortic and tracheal preparations; cited from earlier work
[3] = rats; cited from earlier work
bile salts = details: rats, ref Actelion Pharmaceuticals, data on file, cited from earlier work
[4] = system: patients with treatment-resistant hypertension; details: cited from earlier work
total bile salts = assay: Serum total bile salts; type: in vivo, human
Summary of the method: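 Venous blood was drawn predose and at 1, 2, 3 and 4 h in fasted subjects, with no later draws because of a meal. Tubes without anticoagulant stood 30 min at room temperature, were spun 10 min at 1,500 g, 4°C, and serum was kept at −20°C. An enzymatic assay was used (detection limit 1 μmol/l). AUC0–4h was derived non-compartmentally and compared with placebo by ANOVA (P < 0.05).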

healthy male subjects = assay: Safety and tolerability; type: in vivo, human; details: for Abdominal pain: number of subjects reporting adverse event / Back pain: number of subjects reporting adverse event / Flushing: number of subjects reporting adverse event / Headache: number of subjects reporting adverse event / Hepatic function abnormal: number of subjects reporting adverse event / Leukocytosis: number of subjects reporting adverse event / Nasopharyngitis: number of subjects reporting adverse event / Nausea: number of subjects reporting adverse event / Neck pain: number of subjects reporting adverse event / Rhinitis: number of subjects reporting adverse event / Vomiting: number of subjects reporting adverse event: n = 6
Summary of the method: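 Double-blind, randomised, placebo-controlled single-ascending-dose design in healthy males: new group of 8 per level (6 active, 2 placebo), doses 0.2–600 mg, fasted. Next dose given only after safety review. Confinement from about 12 h predose to 48 h postdose. Adverse events, vital signs, 12-lead ECG, clinical laboratory and physical examination recorded. Descriptive analysis with placebo subjects pooled.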

[5] = type: in vivo; details: male, human, plasma, plasma macitentan
Summary of the method: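 Single fasted doses of 0.2–600 mg were given, 6 active subjects per group. EDTA plasma was spun 10 min at 1,500 g, 4°C, and stored at −20°C. Sampling ran to 48 h, or 144 h for the 300 and 600 mg groups. Parent and metabolite were quantified by validated LC-MS/MS (linear 1–2,000 ng/ml, LOQ 1.0 ng/ml). Cmax, tmax, AUC and t1/2 were derived non-compartmentally.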

[6] = system: human hepatic transporters; details: preclinical models, cited from earlier work

For NS(=O)(=O)Nc1ncnc(OCCOc2ncc(Br)cn2)c1-c1ccc(Br)cc1 [ACT-132577], the “selectivity for ETA receptors over ETB receptors” value (ETA and ETB receptors) is given as roughly 16 fold, the “affinity for ETA and ETB receptors compared with macitentan” value (ETA and ETB receptors; preclinical experiments) is given as “lower” and the “potency as endothelin receptor antagonist compared with macitentan” value (ETA and ETB receptors; receptor binding and functional assays) is given as “less potent”. For the same molecule, the “fold less potent than macitentan in blocking ETB receptors” value (ETB receptors) was “up to 5 fold”, the detection in urine [1] was “no macitentan and ACT-132577 could be detected” and the “predicted accumulation factor upon repeated dosing” value [2] was 10. For the same molecule, the “fold less potent than macitentan in blocking ETA receptors” value (ETA receptors) was “up to 5 fold” and the half-life [3] was 8.5 h.

For COc1ccccc1Oc1c(NS(=O)(=O)c2ccc(C(C)(C)C)cc2)nc(-c2ncccn2)nc1OCCO [bosentan, reference compound], the “effect on plasma bile salts” value (bile salts; intravenous administration) is listed as “acute increase in plasma bile salts”.

In the case of COc1cc(OC)nc(O[C@H](C(=O)O)C(OC)(c2ccccc2)c2ccccc2)n1 [darusentan], the “oedema or fluid retention, patients affected” value [4] is given as 27%.

For CCCNS(=O)(=O)Nc1ncnc(OCCOc2ncc(Br)cn2)c1-c1ccc(Br)cc1 [macitentan, N-[5-(4-Bromophenyl)-6-(2-(5-bromopyrimidin-2-yloxy)ethoxy)pyrimidin-4-yl]-N′-propylsulfamide], the “selectivity for ETA receptors over ETB receptors” value (ETA and ETB receptors) is given as “about 50 fold”, the “effect on circulating bile salts” value (bile salts) is given as “does not increase circulating bile salts” and the “effect on serum total bile salts at the lowest dose” value (total bile salts; single dose 0.2 mg macitentan, P < 0.05 compared with placebo) is given as “small but statistically significant effect”. The “effect on serum total bile salt concentrations” value (total bile salts; single doses of up to 600 mg, 4-h observation period) was “no dose-dependent effect”, the detection in urine [1] was “no macitentan and ACT-132577 could be detected” and the “predicted accumulation factor upon repeated dosing” value [2] was 1.7. The “increased alanine aminotransferase, times the upper limit of normal” value (healthy male subjects; one subject, 600 mg macitentan, 7 days after drug administration) was ≤ 2 times the upper limit of normal, the “Abdominal pain: number of subjects reporting adverse event” value (“Abdominal pain: number” below) (healthy male subjects; single dose 0.2 mg macitentan) was 0 and the “Back pain: number of subjects reporting adverse event” value (from here on “Back pain: number”) (healthy male subjects; single dose 0.2 mg macitentan) was 0. The “Flushing: number of subjects reporting adverse event” value (from here on “Flushing: number”) (healthy male subjects; single dose 0.2 mg macitentan) was 0, the “Headache: number of subjects reporting adverse event” value (“Headache: number” for short) (healthy male subjects; single dose 0.2 mg macitentan) was 0 and the “Hepatic function abnormal: number of subjects reporting adverse event” value (“Hepatic function abnormal: number” for short) (healthy male subjects; single dose 0.2 mg macitentan) was 0. For the same molecule, the “Leukocytosis: number of subjects reporting adverse event” value (from here on “Leukocytosis: number”) (healthy male subjects; single dose 0.2 mg macitentan) was 0, the “Nasopharyngitis: number of subjects reporting adverse event” value (“Nasopharyngitis: number” for short) (healthy male subjects; single dose 0.2 mg macitentan) was 0 and the “Nausea: number of subjects reporting adverse event” value (“Nausea: number” below) (healthy male subjects; single dose 0.2 mg macitentan) was 0. The “Neck pain: number of subjects reporting adverse event” value (from here on “Neck pain: number”) (healthy male subjects; single dose 0.2 mg macitentan) was 0, the “Rhinitis: number of subjects reporting adverse event” value (from here on “Rhinitis: number”) (healthy male subjects; single dose 0.2 mg macitentan) was 0 and the “Vomiting: number of subjects reporting adverse event” value (“Vomiting: number” for short) (healthy male subjects; single dose 0.2 mg macitentan) was 0. For the same molecule, the “Abdominal pain: number” value (healthy male subjects; single dose 1 mg macitentan) was 0, the “Back pain: number” value (healthy male subjects; single dose 1 mg macitentan) was 0 and the “Flushing: number” value (healthy male subjects; single dose 1 mg macitentan) was 0. For the same molecule, the “Headache: number” value (healthy male subjects; single dose 1 mg macitentan) was 0, the “Hepatic function abnormal: number” value (healthy male subjects; single dose 1 mg macitentan) was 0 and the “Leukocytosis: number” value (healthy male subjects; single dose 1 mg macitentan) was 0. For the same molecule, the “Nasopharyngitis: number” value (healthy male subjects; single dose 1 mg macitentan) was 0, the “Nausea: number” value (healthy male subjects; single dose 1 mg macitentan) was 0 and the “Neck pain: number” value (healthy male subjects; single dose 1 mg macitentan) was 0. For the same molecule, the “Rhinitis: number” value (healthy male subjects; single dose 1 mg macitentan) was 0, the “Vomiting: number” value (healthy male subjects; single dose 1 mg macitentan) was 0 and the “Abdominal pain: number” value (healthy male subjects; single dose 5 mg macitentan) was 0. The “Back pain: number” value (healthy male subjects; single dose 5 mg macitentan) was 0, the “Flushing: number” value (healthy male subjects; single dose 5 mg macitentan) was 0 and the “Headache: number” value (healthy male subjects; single dose 5 mg macitentan) was 0. The “Hepatic function abnormal: number” value (healthy male subjects; single dose 5 mg macitentan) was 0, the “Leukocytosis: number” value (healthy male subjects; single dose 5 mg macitentan) was 0 and the “Nasopharyngitis: number” value (healthy male subjects; single dose 5 mg macitentan) was 0. For the same molecule, the “Nausea: number” value (healthy male subjects; single dose 5 mg macitentan) was 0, the “Neck pain: number” value (healthy male subjects; single dose 5 mg macitentan) was 0 and the “Rhinitis: number” value (healthy male subjects; single dose 5 mg macitentan) was 0. For the same molecule, the “Vomiting: number” value (healthy male subjects; single dose 5 mg macitentan) was 0, the “Abdominal pain: number” value (healthy male subjects; single dose 25 mg macitentan) was 0 and the “Back pain: number” value (healthy male subjects; single dose 25 mg macitentan) was 0. For the same molecule, the “Flushing: number” value (healthy male subjects; single dose 25 mg macitentan) was 0, the “Headache: number” value (healthy male subjects; single dose 25 mg macitentan) was 2 and the “Hepatic function abnormal: number” value (healthy male subjects; single dose 25 mg macitentan) was 0. The “Leukocytosis: number” value (healthy male subjects; single dose 25 mg macitentan) was 0, the “Nasopharyngitis: number” value (healthy male subjects; single dose 25 mg macitentan) was 1 and the “Nausea: number” value (healthy male subjects; single dose 25 mg macitentan) was 0. For the same molecule, the “Neck pain: number” value (healthy male subjects; single dose 25 mg macitentan) was 0, the “Rhinitis: number” value (healthy male subjects; single dose 25 mg macitentan) was 0 and the “Vomiting: number” value (healthy male subjects; single dose 25 mg macitentan) was 0. For the same molecule, the “Abdominal pain: number” value (healthy male subjects; single dose 100 mg macitentan) was 0, the “Back pain: number” value (healthy male subjects; single dose 100 mg macitentan) was 0 and the “Flushing: number” value (healthy male subjects; single dose 100 mg macitentan) was 0. The “Headache: number” value (healthy male subjects; single dose 100 mg macitentan) was 1, the “Hepatic function abnormal: number” value (healthy male subjects; single dose 100 mg macitentan) was 0 and the “Leukocytosis: number” value (healthy male subjects; single dose 100 mg macitentan) was 1. For the same molecule, the “Nasopharyngitis: number” value (healthy male subjects; single dose 100 mg macitentan) was 0, the “Nausea: number” value (healthy male subjects; single dose 100 mg macitentan) was 0 and the “Neck pain: number” value (healthy male subjects; single dose 100 mg macitentan) was 1. For the same molecule, the “Rhinitis: number” value (healthy male subjects; single dose 100 mg macitentan) was 0, the “Vomiting: number” value (healthy male subjects; single dose 100 mg macitentan) was 0 and the “Abdominal pain: number” value (healthy male subjects; single dose 300 mg macitentan) was 0. The “Back pain: number” value (healthy male subjects; single dose 300 mg macitentan) was 1, the “Flushing: number” value (healthy male subjects; single dose 300 mg macitentan) was 0 and the “Headache: number” value (healthy male subjects; single dose 300 mg macitentan) was 2. The “Hepatic function abnormal: number” value (healthy male subjects; single dose 300 mg macitentan) was 0, the “Leukocytosis: number” value (healthy male subjects; single dose 300 mg macitentan) was 0 and the “Nasopharyngitis: number” value (healthy male subjects; single dose 300 mg macitentan) was 0. For the same molecule, the “Nausea: number” value (healthy male subjects; single dose 300 mg macitentan) was 0, the “Neck pain: number” value (healthy male subjects; single dose 300 mg macitentan) was 0 and the “Rhinitis: number” value (healthy male subjects; single dose 300 mg macitentan) was 0. The “Vomiting: number” value (healthy male subjects; single dose 300 mg macitentan) was 0, the “Abdominal pain: number” value (healthy male subjects; single dose 600 mg macitentan) was 1 and the “Back pain: number” value (healthy male subjects; single dose 600 mg macitentan) was 0. The “Flushing: number” value (healthy male subjects; single dose 600 mg macitentan) was 1, the “Headache: number” value (healthy male subjects; single dose 600 mg macitentan) was 5 and the “Hepatic function abnormal: number” value (healthy male subjects; single dose 600 mg macitentan) was 1. For the same molecule, the “Leukocytosis: number” value (healthy male subjects; single dose 600 mg macitentan) was 0, the “Nasopharyngitis: number” value (healthy male subjects; single dose 600 mg macitentan) was 0 and the “Nausea: number” value (healthy male subjects; single dose 600 mg macitentan) was 2. For the same molecule, the “Neck pain: number” value (healthy male subjects; single dose 600 mg macitentan) was 0, the “Rhinitis: number” value (healthy male subjects; single dose 600 mg macitentan) was 2 and the “Vomiting: number” value (healthy male subjects; single dose 600 mg macitentan) was 2. For the same molecule, the maximum tolerated dose (healthy male subjects; single dose, healthy male subjects) was 300 mg, the “effects on vital signs, ECG and clinical laboratory variables” value (healthy male subjects; single doses 0.2 to 600 mg) was “no clinically significant drug-related effects” and the half-life ([5]; 600 mg, apparent terminal half-life, two higher dose groups (300 and 600 mg)) was roughly 16 h. The Tmax ([5]; tmax in most subjects, individual values) was 4 to 12 h, the half-life [3] was 2 h and the volume of distribution [3] was 1 L/kg. For the same molecule, the “inhibition of human hepatic transporters” value ([6]; ref Actelion Pharmaceuticals, data on file) was “did not inhibit”.

In the case of Cc1cc2c(cc1CC(=O)c1sccc1S(=O)(=O)Nc1onc(C)c1Cl)OCO2 [sitaxentan, reference compound], the “interaction with human hepatic transporters” value [6] is listed as “substrates of and inhibit human hepatic transporters”.
